Assay outcomes deposited in PubChem by NMMLSC.
ABCB1 inh: inhibitors of human ABCB1 transporter, ABCG2 counter-screen; inhibition, % at 6.6 µM; actives 0.067% (n = 190,000); CCRF-Adr cells, JC-1 efflux, flow cytometry; P08183; in the data active = inhibition above about 40%;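 also: higher value means more JC-1 retained so stronger ABCB1 efflux block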
RGS16-Gao: modulates binding between human RGS16 and Galphao; bead-based flow cytometry RGS16-Galphao binding, fluorescence; actives lie on both sides; O15492+P09471; actives 0.38% (n = 220,000); binding response (% of control), % at 10 µM;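 also: Galphao activated by GDP with aluminum fluoride before binding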
Target sequence (O15492 whole entry, looked up): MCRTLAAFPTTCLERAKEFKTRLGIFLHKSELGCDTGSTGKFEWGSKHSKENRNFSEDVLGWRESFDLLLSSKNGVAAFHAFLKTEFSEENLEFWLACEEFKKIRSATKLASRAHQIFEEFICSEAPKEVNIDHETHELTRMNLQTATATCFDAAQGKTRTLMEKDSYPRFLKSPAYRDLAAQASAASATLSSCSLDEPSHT
Target sequence (P09471 whole entry, looked up): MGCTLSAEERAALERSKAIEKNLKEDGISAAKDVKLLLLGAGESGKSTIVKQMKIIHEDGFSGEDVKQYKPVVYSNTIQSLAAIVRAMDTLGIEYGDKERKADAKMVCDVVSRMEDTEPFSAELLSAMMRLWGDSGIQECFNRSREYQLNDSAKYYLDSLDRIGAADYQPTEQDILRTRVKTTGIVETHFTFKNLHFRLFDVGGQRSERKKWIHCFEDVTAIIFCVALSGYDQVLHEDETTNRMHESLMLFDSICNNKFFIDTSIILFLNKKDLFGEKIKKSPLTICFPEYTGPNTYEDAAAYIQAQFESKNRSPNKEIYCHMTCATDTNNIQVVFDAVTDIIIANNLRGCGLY
RGS7-Gao: human RGS7-Galphao interaction regulation; P09471; Multiplexed bead flow cytometry, RGS7-Galphao binding; actives lie on both sides; binding response (% of control), % at 10 µM; actives 0.35% (n = 220,000); in the data active = binding response below about 49% or above about 150%; inconclusive = no clear call, values can overlap the other calls; inactive = in between;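 also: fluorescent Galphao held in activated GDP-AlF4 state binding bead-coupled RGS7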
Target sequence (P09471 whole entry, looked up): as above
RGS8-Gao: modulates binding of RGS8 to human Galphao; response (percent of control binding), % at 10 µM; multiplexed bead flow cytometry; actives lie on both sides; actives 0.34% (n = 220,000); P09471; in the data active = response below about 60% or above about 140%; inactive = in between;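 also: Galphao activated as the GDP aluminium fluoride complex binding bead-coupled RGS8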
ABCG2 block: inhibitors of human ABCG2 transporter, ABCB1 counter-screen; Q9UNQ0; IgMXP3 cells, JC-1 efflux, flow cytometry; inhibition, % at 6.6 µM; actives 0.1% (n = 190,000); AID 1325;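 active = inhibition above 80%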
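test system = two drug-resistant human cell lines, ABCG2 and ABCB1 | amount = 3 million cells/mL final, two lines in 1:1 ratio | reagent = JC-1 transporter substrate | doses = one concentration, 6.6 µM final | incubation = 10 min at 25 °C | signal = flow cytometric JC-1 green MFI at 530 nm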
RGS4-Gao reg: human RGS4-Galphao interaction regulation. actives 0.33% (n = 220,000). P09471. Multiplexed bead flow cytometry, RGS4-Galphao binding; actives lie on both sides. binding response (% of control), % at 10 µM. AID 1415; in the data active = binding response below about 49% or above about 150%; inactive = in between;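 also: fluorescent Galphao activated with aluminum fluoride binding bead-coupled RGS4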
RGS4-Gao HTS: RGS4-Galphao interaction regulator (human) | multiplexed bead flow cytometry, RGS–Galpha-o binding | actives 99% (n = 1,600) | shares compounds with RGS16-Gao | RGS4–Galpha-o binding response, % at 10 µM | AID 1504;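 also: fluorescently labeled Galpha-o bound to GDP with aluminium fluoride binding biotinylated RGS beads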
Biotin-avidin: interferes with biotinylated probe binding to avidin beads; inhibition, % at 10 µM; shares compounds with RGS16-Gao; AID 1783; streptavidin beads, fluorescein-biotin binding, flow cytometry; 1,700 tested, under 10 active;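 active = inhibition above 50%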;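 also: median green fluorescence of gated singlet beads compared with DMSO control wells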
RGS8-Gao single: confirmation of regulators of human RGS8-Galphao interaction. shares compounds with RGS16-Gao. bead-based flow cytometry RGS8-Galphao binding, fluorescence; actives lie on both sides. binding response (% of control), % at 10 µM. actives 3% (n = 1,700). AID 1836; in the data active = binding response below about 72% or above about 130%; inactive = in between;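 also: Galphao activated as GDP AlF4 complex before binding bead RGS8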
RGS7-Gao confirm: RGS7-Galphao interaction regulation, single point confirmation; shares compounds with RGS16-Gao; bead-based flow cytometry RGS7-Galphao binding; actives lie on both sides; response (percent of control binding), % at 10 µM; actives 7.8% (n = 1,700); in the data active = response below about 75% or above about 130%; inactive = in between;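 also: fluorescent Galphao activated with GDP and aluminum fluoride binding bead-coupled RGS7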
RGS16-Gao single: RGS16-Galphao interaction regulation, single point confirmation. shares compounds with RGS16-Gao. bead-based flow cytometry, RGS16-Galphao binding; actives lie on both sides. response (% of control binding), % at 10 µM. actives 4% (n = 1,700); in the data active = response below about 74% or above about 130%; inactive = in between;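 also: Galphao activated as the GDP aluminium fluoride complex binding bead-coupled RGS16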
RGS4-Gao single: RGS4-Galphao interaction regulation, single point confirmation. RGS4-Galphao binding, multiplexed bead flow cytometry; actives lie on both sides. actives 4% (n = 1,700). binding response (% of control), % at 10 µM. shares compounds with RGS16-Gao. AID 1840; in the data active = binding response below about 74% or above about 130%; inactive = in between
RGS19-Gao single: RGS19-Galphao interaction regulation, single point confirmation. bead-based flow cytometry RGS19-Galphao binding; actives lie on both sides. actives 5% (n = 1,700). shares compounds with RGS16-Gao. response (percent of control binding), % at 10 µM; in the data active = response below about 50% or above about 160%; inactive = in between
Numbers stand for hits; . = inactive; ? = inconclusive; / = not tested or not shown; [ ] = another dose, or the depositor's remark. Hits are enriched below; roughly 0.83% of the tested compounds scored in any of these assays. Unless noted, no rule for the calls is given here.

SMILES	ABCB1 inh	RGS16-Gao	RGS7-Gao	RGS8-Gao	ABCG2 block	RGS4-Gao reg	RGS4-Gao HTS	Biotin-avidin	RGS8-Gao single	RGS7-Gao confirm	RGS16-Gao single	RGS4-Gao single	RGS19-Gao single
CC(C)CC(NC(=O)C(CC(C)C)NC(=O)OC(C)(C)C)C(=O)O (stereo not given)	.	/	/	/	.	/	/	.	.	.	.	.	.
Cc1ccc(S(=O)(=O)Nc2ccccc2/C=N/c2nc3ccccc3n2C)cc1	.	.	/	.	.	.	/	.	.	.	.	.	.
CCCC(=O)OC(C(=O)Nc1cc(C(F)(F)F)ccc1Cl)c1ccccc1 (stereo not given)	.	241.4[activator]	.	.	.	.	106.6	.	.	.	.	.	.
CCc1nnc(SCc2ccc(OC)c(Br)c2)n1N	.	.	35.4	43.8	.	40.5	/	.	.	.	.	.	.
CC1=CC2=NC(=O)/C(=C\c3ccc(-c4ccc(Cl)cc4)o3)C(=N)N2O1	.	.	167.0[activator]	.	.	153.2[activator]	/	.	.	.	.	.	235.8[activator]
Cc1nn(C)c(Cl)c1CN1CCCC(CO)(Cc2cccc(Cl)c2)C1 (stereo not given)	.	.	.	.	.	.	/	/	/	/	/	/	/
COc1ccc(-c2nc(-n3c(C)c(C(C)=O)c(C(C)=O)c3C)sc2C)cc1	.	.	44	56	.	47	/	.	.	.	.	.	.
CCCCOCCCNC(=O)C1CCCCC1	.	.	.	55.0	.	.	83.6	.	.	.	.	.	.
O=C(NCCN1CCN(c2cccc(Cl)c2)CC1)C1CCCN(S(=O)(=O)c2cnc[nH]2)C1 (stereo not given)	.	.	.	142[activator]	.	.	116	/	/	/	/	/	/
CCN1C(=O)/C(=C\N2CCCCCC2)SC1=S	.	.	.	.	.	.	/	/	/	/	/	/	/
O=C(CSc1nc2ccccc2[nH]1)Nc1ccc(F)c(F)c1	.	/	/	/	.	/	/	.	.	.	.	.	.
Cc1ccc(N(CCC#N)C(=O)CCl)cc1C	/	21.1	.	.	/	.	94.5	.	.	.	.	.	.
O=C(CCNC(=O)c1ccco1)NCc1ccccc1	.	/	/	/	.	/	/	.	.	.	.	.	.
COc1ccc(-c2nnnn2C)cc1S(=O)(=O)NCc1ccccc1	.	.	.	.	.	.	/	/	/	/	/	/	/
Cc1ccc(/C=N/n2c(-c3ccncc3)n[nH]c2=S)cc1	.	.	.	51	.	.	63	.	.	.	.	.	.
CCOC(=O)C1CCCN(Cc2cn[nH]c2-c2ccc(F)cc2F)C1 (stereo not given)	.	.	.	.	.	.	/	/	/	/	/	/	/
COc1ccc(OC)c(Nc2ncnc3sc(-c4ccccc4)cc23)c1	.	.	.	.	.	.	/	/	/	/	/	/	/
Cc1nc(SCC(=O)NC(=O)NCCC(C)C)c2c(-c3cccs3)csc2n1	.	.	.	.	.	.	/	/	/	/	/	/	/
NC(=O)c1ccc(NC(=O)c2ccc(CN3CCOCC3)cc2)cc1	.	/	/	/	.	/	/	.	.	.	.	.	.
CCCC(N)CCCCCC(=O)O (stereo not given)	.	332.5[activator]	.	.	.	.	129.4	.	.	.	.	.	.
CNc1nc(-c2ccc3c(c2)CCN3C(=O)c2ccc(F)cc2)cs1	.	.	.	.	.	.	/	/	/	/	/	/	/
CCOc1ccc(CCNC(=O)c2cc3sc(Cl)cc3n2C)cc1OCC	.	.	.	.	.	.	/	/	/	/	/	/	/
COc1ccccc1N1CCN(S(=O)(=O)CC23CCC(CC2=O)C3(C)C)CC1 (stereo not given)	.	14	17	15	.	23	/	.	.	.	.	.	.
Nc1ccc2nc(-c3ccc(N)c(Cl)c3)[nH]c2c1	.	.	.	.	.	.	/	/	/	/	/	/	/
COc1ccc(CCNCc2ccc(OCc3ccc(Cl)nc3)c(OC)c2)cc1OC	.	.	.	.	.	.	/	/	/	/	/	/	/
SMILES	ABCB1 inh	RGS16-Gao	RGS7-Gao	RGS8-Gao	ABCG2 block	RGS4-Gao reg	RGS4-Gao HTS	Biotin-avidin	RGS8-Gao single	RGS7-Gao confirm	RGS16-Gao single	RGS4-Gao single	RGS19-Gao single
CCOC(=O)c1cnc2c(C)c(Cl)ccc2c1Nc1ccc(S(=O)(=O)Nc2ncccn2)cc1	.	.	.	.	.	.	/	/	/	/	/	/	/
Cc1nn(C/C(C#N)=N\O)c(C)[n+]1N	.	.	.	.	.	.	/	/	/	/	/	/	/
COc1c(F)c(F)c(C(=O)Nc2ccc(N3CCN(Cc4ccccc4)CC3)cc2)c(F)c1F	.	.	.	175[activator]	.	.	141	.	.	.	.	.	.
CNc1nc(-c2ccc3c(c2)CCN3C(=O)c2ccccc2C)cs1	.	.	.	59	.	.	84	.	.	.	.	.	.
COc1cccc(C2c3c(oc4cc(C)c(C)cc4c3=O)C(=O)N2CCCN(C)C)c1 (stereo not given)	.	.	263.2[activator]	.	.	.	122.2	/	/	/	/	/	/
COc1ccccc1C(=O)Nc1ncc2c(n1)CC(c1ccco1)CC2=O (stereo not given)	.	.	.	.	.	.	/	/	/	/	/	/	/
NC(=O)NC(=O)COC(=O)c1ccccc1OCc1ccc(F)cc1	/	.	?	55	/	40	/	.	.	.	.	.	.
CCN(CC(=O)Nc1ccc([N+](=O)[O-])cc1OC)CC(=O)NC(C)(C)C	.	.	.	.	.	.	/	/	/	/	/	/	/
Cc1c(O)c2c3c(cccc3c1O)C(=O)N(c1ccccc1)C2=O	.	.	161.0[activator]	142.5[activator]	.	163.7[activator]	/	.	.	.	.	.	.
C/C(CC(C)C)=N\Nc1ccc(S(N)(=O)=O)cc1[N+](=O)[O-]	.	.	.	.	.	.	/	/	/	/	/	/	/
CC(C)(C)C(=O)COC(=O)c1cc(-c2ccncc2)nc2ccccc12	.	.	?	.	.	.	/	/	/	/	/	/	/
Cc1ccc(S(=O)(=O)Nc2c(C)nn(C)c2C)cc1	.	-94.8	.	.	.	.	65.9	.	.	.	.	.	.
Cc1nc2ccccc2c(=O)n1/N=C/c1ccccc1	.	.	.	.	.	.	/	/	/	/	/	/	/
CC1(C)COC2(OC1)C(=O)N(CN1CCOCC1)c1ccccc12	.	.	252[activator]	.	.	.	128	.	.	.	.	.	.
Cc1ccc(-c2csc3nnc(SCC(=O)Nc4nsc(-c5ccccc5)n4)n23)cc1	.	/	/	/	.	/	/	.	.	.	.	.	.
